Data as given in PubChem BioAssay.
Activity calls are given as the source filed them.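 The calls were made as follows, unless noted: active = viability loss from added drug above about 55%, and viability with drug at most 40%, in both replicates (limit read from the data, passing the limit was not always enough); inconclusive = both conditions met in only one replicate; inactive = neither replicate meets both conditions.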

Legend:
[1] = reduced viability of SK-BR-3 breast cancer cells – cell-based, 24 h, human, pilot screen (AID 572;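 active = viability at or below 10% of carrier control in both of two separate runs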;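 also: compound exposure lasted between 18 and 24 h rather than exactly 24 h; 100% = carrier-treated control wells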); conditions: SK-BR-3 viability, CellTiter-Glo luminescence, at 10 µM, stronger effect = lower value
[2] = HUVEC growth inhibition – cell-based, human, primary screen (AID 575;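 active = viability at or below 30% in both replicate assays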;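 also: 100% = median of untreated cell wells with 0.1% DMSO on each plate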); conditions: HUVEC proliferation, CellTiter-Glo luminescence, 72 h; at 10 µM; stronger effect = lower value
How it was run: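 Test system: primary human umbilical vein endothelial cells; medium: endothelial basal medium with 2% FBS plus growth supplements; dosing: 10 µM compound only; times: 72 h treatment at 37 °C; signal: CTG luminescence; read-out: % viability relative to median vehicle-well signal on each plate; control set: vehicle and MePR control wells; plate: 384-well, collagen-coated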

[3] = H69AR cell proliferation blockers – human, duplicate replicates, primary screen (AID 580;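 active = viability at or under a set limit in both replicates, limit being median viability minus 3 SD, cut at about 48% in these data, passing the limit was not always enough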;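 also: 100% = mean luminescence of untreated wells and 0% = no signal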); conditions: H69AR lung tumor cells viability, ATP luminescence, 72 h; at 10 µM; stronger effect = lower value
[4] = MRP1 drug-resistance reversers in H69AR cells – cell-based, doxorubicin co-treatment, pilot screen (AID 601); conditions: CellTiter-Glo, 72 h, at 10 µM; for differential viability (reversal): stronger effect = higher value
[5] = yeast transport mutant growth inhibition pilot in 384-well plates, post-Golgi transport modulator project (AID 636; in the data active = inhibition above about 31%); conditions: absorbance 615 nm, about 18 h, stronger effect = higher value
[6] = growth suppression of yeast trafficking mutant, preliminary HTS, modulators of trafficking downstream of Golgi apparatus project, 1536-format plate, OD 615 nm (AID 637; in the data active = inhibition above about 30%); conditions: yeast transport mutant growth, absorbance 615 nm, 18 h; stronger effect = higher value
[7] = H69AR cells + 2 uM doxorubicin, measured here: viability with 2 uM doxorubicin, stronger effect = lower value
[8] = H69AR cells, compound alone cytotoxicity

Row | SMILES | viability [1] | viability [2] | viability [3] | differential viability (reversal) ([4]; H69AR cells + 2 uM doxorubicin) | viability [4, 7] | viability [4, 8] | inhibition [5] | inhibition [6]
1 | CCOc1ccc2nc(SCC(=O)Nc3ncccn3)[nH]c2c1 | 92% (inactive) | 97.4% (inactive) | 105% (inactive) | 18.1% (inactive) | 86.6% | 105% | -1.62% (inactive) | 3.45% (inactive)
2 | Cc1[nH]nc(N=CC2=C(O)CC(C)(C)CC2=O)c1-c1ccccc1 | 85% (inactive) | 100% (inactive) | 88.6% (inactive) | -6.69% (inactive) | 95.3% | 88.6% | -0.95% (inactive) | 1.09% (inactive)
3 | Cc1occc1-c1nnc(SCC(=O)N2CCOCC2)n1Cc1ccco1 | 106% (inactive) | 114% (inactive) | 101% (inactive) | -2.24% (inactive) | 103% | 101% | -2.93% (inactive) | 5.09% (inactive)
4 | Nc1nc(-c2ccc(Br)s2)c(Br)s1 | 100% (inactive) | 61.3% (inactive) | 94.3% (inactive) | 9.83% (inactive) | 84.5% | 94.3% | 2.6% (inactive) | -0.16% (inactive)
5 | O=C(CNC(=O)c1cc2ccccc2o1)NCc1cccs1 | 122% (inactive) | 80.8% (inactive) | 84.4% (inactive) | -4.37% (inactive) | 88.8% | 84.4% | 0.26% (inactive) | 5.74% (inactive)
6 | CCOc1ccc(-c2c(C#N)c(N)nc3c2c(=O)n(C)c(=O)n3C)cc1OC | 114% (inactive) | 86% (inactive) | 94.7% (inactive) | 2.56% (inactive) | 92.1% | 94.7% | -6.44% (inactive) | 6.77% (inactive)
7 | CCOc1ccc(C2C(C#N)=C(N)Oc3cc(C)n(Cc4ccco4)c(=O)c32)cc1OC (stereo not drawn) | 99% (inactive) | 84.2% (inactive) | 76.7% (inactive) | -5.13% (inactive) | 81.9% | 76.7% | -0.41% (inactive) | -8.23% (inactive)
8 | O=C(Nc1ccc(N2CCCC2)cc1)c1cccc(F)c1 | 134% (inactive) | 51.7% (inactive) | 25.8% (active) | -24.6% (inactive) | 50.3% | 25.8% | -0.78% (inactive) | -0.82% (inactive)
9 | CCC(CC)n1[nH]c(=O)c2c(C)cc(C)nc21 | 81% (inactive) | 103% (inactive) | 105% (inactive) | 14.5% (inactive) | 90.5% | 105% | -5.14% (inactive) | -6% (inactive)
10 | O=C(CCNNC(=O)c1ccncc1)NCc1ccccc1 | 72% (inactive) | 84.7% (inactive) | 93.5% (inactive) | 6.55% (inactive) | 87% | 93.5% | -7.53% (inactive) | -2.67% (inactive)
11 | N#Cc1ccc(CSc2nnc(-c3cccs3)n2-c2ccccc2)cc1 | 78% (inactive) | 78% (inactive) | 78% (inactive) | 34.1% (inactive) | 44% | 78% | -0.82% (inactive) | -7.1% (inactive)
12 | Cc1ccc(Cn2c(SCC(N)=O)nc3c2c(=O)n(C)c(=O)n3C)cc1 | 106% (inactive) | 86.9% (inactive) | 86.4% (inactive) | 3.46% (inactive) | 82.9% | 86.4% | -2.4% (inactive) | -6.55% (inactive)
13 | CC(=O)Nc1c(O)[nH]c2ccccc12 | 105% (inactive) | 102% (inactive) | 93.6% (inactive) | -1.07% (inactive) | 94.7% | 93.6% | -8.49% (inactive) | 6.36% (inactive)
14 | NC(=O)OCC(COC(N)=O)c1ccccc1 | 132% (inactive) | 89.3% (inactive) | 90.7% (inactive) | -6.82% (inactive) | 97.5% | 90.7% | -0.13% (inactive) | 2% (inactive)
15 | O=C1c2ccccc2C(=O)N1c1cccc(-c2nc3ccccc3o2)c1 | 114% (inactive) | 72.5% (inactive) | 111% (inactive) | 7.94% (inactive) | 103% | 111% | -4.13% (inactive) | -3.09% (inactive)
16 | Cc1ccc(Cn2nnc(C(=O)Nc3cccc(C)c3C)c2N)cc1 | 97% (inactive) | 63.1% (inactive) | 86.2% (inactive) | -7.94% (inactive) | 94.1% | 86.2% | -6.1% (inactive) | -2.3% (inactive)
17 | Cc1ccc(OCC2Cn3c(nc4c3c(=O)n(C)c(=O)n4C)O2)cc1 (stereo not drawn) | 91% (inactive) | 96% (inactive) | 93% (inactive) | -3% (inactive) | 96% | 93% | -8.36% (inactive) | 2.91% (inactive)
18 | CN(C(=O)Cn1c(=O)n(CCCCC(=O)NC2CCCC2)c(=O)c2ccccc21)C1CCCCC1 | 106% (inactive) | 63.2% (inactive) | 93% (inactive) | 12.2% (inactive) | 80.9% | 93% | -2.73% (inactive) | 5.08% (inactive)

Row | SMILES | viability [1] | viability [2] | viability [3] | differential viability (reversal) ([4]; H69AR cells + 2 uM doxorubicin) | viability [4, 7] | viability [4, 8] | inhibition [5] | inhibition [6]
19 | COc1ccc(CN(Cc2cc3cc4c(cc3[nH]c2=O)OCO4)C(=O)NC2CCCCC2)cc1 | 85% (inactive) | 63.9% (inactive) | 96.9% (inactive) | 0.835% (inactive) | 96% | 96.9% | 1.22% (inactive) | -1.27% (inactive)
20 | COc1ccc(N=C2C(=O)Nc3ccccc32)cc1 | 103% (inactive) | 66.7% (inactive) | 75.4% (inactive) | -4.16% (inactive) | 79.5% | 75.4% | -0.4% (inactive) | -1.45% (inactive)
21 | CC(=O)OCC(=O)[C@H]1CC[C@H]2[C@@H]3CCC4=CC(=O)CC[C@]4(C)[C@H]3CC[C@]12C | 86% (inactive) | 39.2% (inactive) | 102% (inactive) | -0.2% (inactive) | 102% | 102% | -0.91% (inactive) | -3.5% (inactive)
22 | O=C(Nc1ccccc1)N1CCC(c2ccccc2)C1 (stereo not drawn) | 62% (inactive) | 109% (inactive) | 86.7% (inactive) | 19.2% (inactive) | 67.5% | 86.7% | -2.6% (inactive) | 4.92% (inactive)
23 | CCc1nnc(NC(=O)CSc2nnc3ncccn23)s1 | 91% (inactive) | 108% (inactive) | 95.5% (inactive) | -3.16% (inactive) | 98.7% | 95.5% | -5.07% (inactive) | 3.27% (inactive)
24 | Cc1nnc2c3ccccc3c(-c3ccccc3)nn12 | 88% (inactive) | 100% (inactive) | 68.1% (inactive) | 42.8% (inactive) | 25.3% | 68.1% | -6.49% (inactive) | 3.27% (inactive)
25 | COc1ccc(CCN2C(=O)CC(N3CCN(S(=O)(=O)c4ccccc4)CC3)C2=O)cc1 (stereo not drawn) | 103% (inactive) | 107% (inactive) | 96.7% (inactive) | -9.06% (inactive) | 106% | 96.7% | 2.05% (inactive) | -0.36% (inactive)
26 | CC(C)(C)n1ncc2c(=O)n(CC(=O)NCc3ccc(F)cc3)cnc21 | 95% (inactive) | 63.4% (inactive) | 14.6% (active) | -59.8% (inactive) | 74.4% | 14.6% | 2.43% (inactive) | -5.27% (inactive)
27 | Cc1csc(NC(=O)CCn2c(=O)oc3ccccc32)n1 | 91% (inactive) | 98.8% (inactive) | 94.4% (inactive) | 9.97% (inactive) | 84.5% | 94.4% | -5.95% (inactive) | 1.45% (inactive)
28 | CCN(CC)c1ccc(C(=O)n2cnc3ccccc32)cc1 | 111% (inactive) | 61.5% (inactive) | 15.1% (active) | -53.7% (inactive) | 68.8% | 15.1% | -3.33% (inactive) | -2% (inactive)
29 | COC(=O)Cc1cc(=O)n(-c2ccccc2)[nH]1 | 95% (inactive) | 91.2% (inactive) | 87.9% (inactive) | -0.48% (inactive) | 88.4% | 87.9% | -9.45% (inactive) | 0.73% (inactive)
30 | CCc1ccc(Nc2cc(=O)n(C3CCCCC3)c(=O)[nH]2)cc1 | 136% (inactive) | 44% (inactive) | 18.3% (active) | -32.1% (inactive) | 50.4% | 18.3% | -3.65% (inactive) | -13% (inactive)
31 | O=C(O)CCn1[nH]c(=O)ccc1=O | 87% (inactive) | 102% (inactive) | 97.3% (inactive) | 3.97% (inactive) | 93.4% | 97.3% | -2.05% (inactive) | 1.77% (inactive)
32 | Cc1ccc(S(=O)(=O)NCC(=O)OCC(=O)Nc2ncc(Cl)cc2Cl)cc1 | 82% (inactive) | 91.2% (inactive) | 99.6% (inactive) | -16.6% (inactive) | 116% | 99.6% | -5.21% (inactive) | 1.45% (inactive)
33 | O=C(NCCO)c1cc2ccccc2cc1O | 104% (inactive) | 110% (inactive) | 97% (inactive) | -17.9% (inactive) | 115% | 97% | -3.25% (inactive) | 4.43% (inactive)
34 | CCCCc1c(O)nc(SCC(=O)Nc2ccc3c(c2)CCC3)[nH]c1=O | 96% (inactive) | 79.7% (inactive) | 94.8% (inactive) | 10.9% (inactive) | 83.9% | 94.8% | -3.73% (inactive) | -2.91% (inactive)
35 | c1ccc(Cn2nnnc2C(c2cccs2)N2CCSCC2)cc1 (stereo not drawn) | 98% (inactive) | 93.1% (inactive) | 81.6% (inactive) | -2.6% (inactive) | 84.2% | 81.6% | -3.97% (inactive) | -4.35% (inactive)
36 | Nc1ccc(S(=O)(=O)c2cccc(N)c2)cc1 | 62% (inactive) | 100% (inactive) | 96.2% (inactive) | 11.8% (inactive) | 84.4% | 96.2% | -9.18% (inactive) | 1.64% (inactive)
